Compound activity: PubChem, Broad Institute
Only some compounds are listed: those with a hit (about 3.1% of all), similar ones and a draw of the others.
PolyA inhibitor: yeast polyadenylation inhibition; 0.02% of 300,000 active; activity score, % at 12 µM; S. cerevisiae SKY197-pL101 polyadenylation reporter, beta-gal luminescence; efflux-impaired pdr1/pdr3 knockout yeast; score 100 = 6 SD above DMSO;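 active means lowest replicate activity score at least 50, where 100 means six control SD above control mean; inconclusive means lowest score under 50 but half or more replicates reach 50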;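 further: yeast exposed to compound for 9 h at 30 °C; higher score means more reporter readthrough which indicates perturbed polyadenylation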
Beta cell apopt: blocks beta cell apoptosis. INS-1E cytokine-induced death, ATP luminescence, 48 h; percent of positive-control rescue, neutral wells zero. protection from apoptosis, % (no concentration beside the values). 0.8% of 300,000 active. AID 435005;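 active means Every replicate reaches about 75%, or at least half do and their mean reaches it too, limit read from the data; inconclusive means At least half of replicates reach the limit but their mean does not; inactive means Under half of replicates reach the limit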;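 further: 0% = cytokine-treated negative control wells and 100% = positive control rescue; higher means more ATP so stronger rescue from cytokine killing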
CSC inhib: blocks cancer stem cells | AID 2717 | 1.1% of 300,000 active | cancer stem cell-like cells viability, luminescence | inhibition, % at 7.5 µM; in the data active means inhibition above about 75%; inconclusive means no clear call, values can overlap the other calls; tested in HMLE shEcad cells
HIF activator: HIF pathway transcriptional activation | U2OS HRE-luciferase reporter, luminescence; normalized: DMSO 0%, desferrioxamine 100% | 0.32% of 300,000 active | activation, % at 7.5 µM (by protocol) | AID 1910;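 active means mean activation of at least 10% of the iron chelator positive control signal, with at least half of replicates also reaching 10%; inconclusive means mean and replicate majority disagree about reaching 10%; inactive means mean and most replicates under 10%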
Calb FLC: affects C. albicans growth with fluconazole; 0.57% of 300,000 active; growth inhibition, % (test concentration not listed); C. albicans CaCi-2 (fluconazole-resistant clinical isolate) + fluconazole, Alamar Blue growth, 48 h;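 active means growth inhibition above about 58% in most replicates, limit read from the data, passing the limit was not always enough; inconclusive means exactly half the replicates above a set limit; inactive means most replicates below a set limit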;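 further: all wells also contain fluconazole at 8 µg/ml as a sub-toxic cotreatment; 0% = median of DMSO wells and 100% = median of geldanamycin control wells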
T cruzi inh: blocks replication of Trypanosoma cruzi; AID 1885; inhibition, % (test concentration not listed); 1.4% of 300,000 active; T. cruzi beta-gal in NIH3T3, luminescence, 90 h;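 active means mean inhibition across valid replicates above about 55%, limit read from the data; inconclusive means mean below that limit but half or more replicates reach it; inactive means mean below it, under half of replicates reach it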;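 further: signal also drops with host cell toxicity which is not excluded here; 0% = plate median of DMSO wells and 100% = zero luminescence signal; higher percent means less beta-gal luminescence so fewer parasites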
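Incubation – ≥90 h infection period, 3 h prior cell attachment · System – NIH/3T3 fibroblasts plus reporter T. cruzi · Doses – compound pinned at 50 nL/well, DMSO · Read-out basis – percent inhibition of parasite-derived β-gal signal · Signal – luminescent β-galactosidase signal after 60 min lysis · Also added – 5000 T. cruzi trypomastigotes/well · Medium – Low-serum DMEM with 2% FBS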
An asterisk follows results filed as active; ? = inconclusive; · = not tested or not shown.

SMILES	PolyA inhibitor	Beta cell apopt	CSC inhib	HIF activator	Calb FLC	T cruzi inh
O=C(NC1CCCN(Cc2ccccc2F)C1)c1cccs1 (stereo not drawn)	6	-1	18	-1	14	-5
Cc1cc(C(C)(C)C)cc(C)c1Cn1c2[n+](c3ccc(C(F)(F)F)cc31)CCCCC2	6	86*	19	0	34	59*
O=C(O)[C@H]1CCCC[C@H]1C(=O)Nc1ccc(S(=O)(=O)N2CCOCC2)cc1	-4	-5	·	0	3	-22
CN(CCOc1ccccc1)C(=O)c1cc([N+](=O)[O-])cc([N+](=O)[O-])c1	-22	-9	1	0	47	64*
CCCCNC(=O)c1cc2c(=O)n3cccc(C)c3nc2n(Cc2ccccc2)c1=N	1	·	·	0	-18	60*
Cc1c(C(=O)N2CCN(Cc3ccc4c(c3)OCO4)CC2)sc2ncnc(N3CCN(c4ccccc4F)CC3)c12	5	-7	-4	0	-25	64*
O=C(c1ccccc1)c1c[nH]c(C(=O)NNc2ccccc2)c1	-27	12	97*	0	99*	57*
Cc1cc(C)c(C)c(OC(=O)c2sc(Cl)nc2C)c1	-4	35	16	0	7	-22
O=[N+]([O-])c1nn(-c2ccc3c(c2)OCCO3)n(O)c1=NCCCO	20	8	5	2	?	77*
CCOC(=O)c1c(N)sc2c(OCC)c(Br)ccc12	-14	10	79*	1	29	39
CCOC(=O)C1CCN(C(=O)CSc2ccccc2Cl)CC1	-24	·	-8	0	2	7
O=C(N/N=C/c1cccc(O)c1)c1cc(-c2ccc3c(c2)OCO3)n[nH]1	2	22	76*	0	18	-5
CCCCn1c(CN2CCN(C(=O)OCC)CC2)nc2c1c(=O)n(C)c(=O)n2C	-6	0	-5	0	102*	-2
CC(OC(=O)c1cccs1)C(=O)NC1CCCCC1C (stereo not drawn)	·	0	96*	·	·	·
O=C(NCC(c1ccco1)N1CCCC1)c1ccc(Cl)c(S(=O)(=O)N2CCc3ccccc32)c1 (stereo not drawn)	·	75*	·	·	·	·
O=C(N/N=C/c1ccc(-c2ccccc2Cl)o1)c1ccccc1	13	5	63	1	8	75*
COC(=O)[C@H](CC(C)C)N(Cc1ccccc1)S(=O)(=O)N(Cc1ccc(OC)cc1)[C@@H](CC(C)C)C(=O)OC	·	116*	10	·	·	·
CCc1cccc(CC)c1NC(=S)Nc1ccccc1	-4	3	-24	0	13	5
COc1ccc(CN(C)CCc2ccccn2)cc1OC	-6	-3	12	0	-2	·
COc1cc(-c2nc3cccc(C)n3c2NCC2CCCO2)ccc1O (stereo not drawn)	-11	0	-12	1	7	-16
Nc1oc2ccccc2c(=O)c1-c1ccc2c(c1)OCO2	0	-1	-5	1	26	-14
CCc1nnc(NS(=O)(=O)c2ccc(NC(=S)NC(=O)/C=C/c3ccc(C(C)C)cc3)cc2)s1	-2	-2	52	0	-3	-3
COc1ccc(NC(=O)C(Sc2nnc3ccccn23)c2ccccc2)cc1Cl (stereo not drawn)	-6	2	-11	0	-4	1
COc1ccc(C(=O)NNc2ccccc2)cc1OC	·	-9	83*	0	106*	3
COc1ccc(-c2sc3cc4c(cc3c2C#CC2(N)CCCCC2)OCO4)cc1	·	3	130*	·	·	·
SMILES	PolyA inhibitor	Beta cell apopt	CSC inhib	HIF activator	Calb FLC	T cruzi inh
CCOC(=O)c1ccc(N2CCN(c3ccccc3F)CC2)c(NC(=O)Nc2cccc(OC)c2)c1	0	16	-1	0	5	70*
Cc1ccc(S(=O)(=O)N(C)C)cc1NC(=S)NC(=O)C12CC3CC(CC(C3)C1)C2	11	·	77*	0	-1	4
COc1ccccc1C1=NNC(=Nc2cccc(S(=O)(=O)N(C)C)c2)SC1	-4	42	-4	0	7	12
CCOC(=O)CC1(NC(=O)C2CCC(=O)N(CCc3ccc(OC)cc3)C2)CCCCC1 (stereo not drawn)	-13	-1	-9	0	4	-5
COc1ccc(Cc2nnc(NC(=O)CS(=O)(=O)c3ccccc3)s2)cc1OC	18	4	12	0	-3	-40
CCn1cc(C(=O)O)c(=O)c2cc(F)c(N3CCN(C(=S)Nc4ccccc4OC)CC3)cc21	0	6	-10	0	-28	-23
CCN(CC)CCN(Cc1cc2cc(C)ccc2[nH]c1=O)C(=O)Nc1ccccc1OC	-6	5	-7	0	-3	9
CCC1=Nc2cc(C(=O)NCCCOC)ccc2Sc2ccccc21	-13	-7	56	1	-5	56*
Cc1nn(C)c(Sc2ccccn2)c1[N+](=O)[O-]	16	-3	-16	0	-3	-7
CC1CC(C)CN(CCOc2cccc(Cl)c2Cl)C1 (stereo not drawn)	2	4	39	0	3	25
CCN1/C(=C2\C(=O)N(C)C(=S)N2C)C=Cc2cc(C)ccc21	-17	18	-17	0	-14	-23
CCCCC[n+]1ccn(C2=C([O-])c3ccccc3C(=O)/C2=N\S(=O)(=O)c2ccccc2)c1	-11	90*	-10	0	2	1
CN(CC1CCCN(CCc2ccc(Cl)cc2)C1)C(=O)C(=O)c1ccco1 (stereo not drawn)	2	-6	-3	0	-19	15
CC(NC(=O)Nc1ccccc1F)C(C)(C)C (stereo not drawn)	0	-9	0	0	58*	-24
Cc1ccc(NC(=O)c2ccccc2)cc1	1	6	14	4	-10	-2
Cc1ccc(NC(=O)c2ccccc2)cc1OC(=O)c1ccccc1	-5	-5	8	1	-11	4
O=S(=O)(Nc1ccc(-n2cccc2)cc1)c1ccc(Cl)c(Cl)c1	-32	2	84*	·	11	·
Cc1ccc(-c2nc(Nc3ccc(O)cc3)c3ccccc3n2)cc1	-4	-5	73	-9	0	42
CN(C)C(=O)c1ccc(NC(=O)c2cccc(S(=O)(=O)N3CCCc4ccccc43)c2)cc1	-9	-3	·	0	-3	24
CC1CC1C(=O)Nc1nc(-c2cccs2)c(-c2cccs2)s1 (stereo not drawn)	14	-10	18	1	12	4
CCn1cc([N+](=O)[O-])c(C(=O)N2N=C(c3ccc4ccccc4c3)CC2c2cc(Br)ccc2O)n1 (stereo not drawn)	6	27	-3	-1	0	56*
NC(=S)N/N=C/c1ccc(-c2cc(Cl)ccc2Cl)o1	-50	10	28	0	93*	67*
Cc1c(O)ccc2c(CN3CCN(Cc4ccccc4)CC3)cc(=O)oc12	17	-3	1	1	5	56*
O=C(O)CSc1nnc(-c2ccc(Cl)cc2Cl)n1Cc1ccccc1	-11	-4	-3	0	-4	-31
